In ChEMBL document CHEMBL4334460, “Madecassic Acid Derivatives as Potential Anticancer Agents: Synthesis and Cytotoxic Evaluation” (2019):
Calls of active or inactive are those of the source. No cut-off for these calls is given here.

Tests used:
[1] = tested on: CCRF-CEM; assay: Antiproliferative activity against human CCRF-CEM cells assessed as cell growth at 10 uM after 48 hrs by sulforhodamine B assay relative to control; assay type: functional; conditions: pooled result: one value given for 60 cell lines, strains, targets or settings, read-out: Activity
Outline: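 NCI-60 one-dose screen: cells exposed to test compound at a single 10 μM concentration, viability after 48 h read by sulforhodamine B staining; value is growth percent versus negative control, with a time-zero cell control used to determine total cell growth.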

[2] = tested on: CCRF-CEM; assay: Antiproliferative activity against human CCRF-CEM cells assessed as growth inhibition after 48 hrs by sulforhodamine B assay; assay type: functional; conditions: pooled result: one value given for 58 cell lines, strains, targets or settings
[3] = tested on: HCT-15; assay: Antiproliferative activity against human HCT15 cells assessed as growth inhibition after 48 hrs by sulforhodamine B assay; assay type: functional; conditions: HCT-15, 48 h
[4] = tested on: UO-31; assay: Antiproliferative activity against human UO31 cells assessed as growth inhibition after 48 hrs by sulforhodamine B assay; assay type: functional; conditions: UO-31, 48 h
Outline: (§1)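 NCI-60 five-dose follow-up, run only when the one-dose screen indicated activity. Doses 100 μM down to 0.01 μM in log steps (0.01, 0.1, 1, 10, 100 μM). 48 h incubation with sulforhodamine B read-out. A time-zero cell control allowed calculation of GI50 from % growth vs concentration dose–response curves.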

[5] = tested on: COLO 205; assay: Induction of cell cycle arrest in human COLO205 cells assessed as increase in accumulation of cells at G2/M phase at 2 uM after 24 hrs by PI/RNase staining based flow cytometry (reference value: 18.6%); assay type: functional
Outline: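 Positive-control arm of the COLO 205 cell-cycle assay: nocodazole 2 μM for 24 h. Culture conditions as above (RPMI, 10% FBS, 37 °C, 5% CO2). Ethanol-fixed cells stained with PI/RNase 40 min at 37 °C and analysed by imaging cytometry for phase distribution. Three independent experiments.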

[6] = tested on: COLO 205; assay: Antiproliferative activity against human COLO205 cells assessed as growth inhibition after 48 hrs by sulforhodamine B assay; assay type: functional; conditions: COLO 205, 48 h
[7] = tested on: SK-MEL-5; assay: Antiproliferative activity against human SK-MEL-5 cells assessed as growth inhibition after 48 hrs by sulforhodamine B assay; assay type: functional; conditions: SK-MEL-5, 48 h
[8] = tested on: UACC-257; assay: Antiproliferative activity against human UACC257 cells assessed as growth inhibition after 48 hrs by sulforhodamine B assay; assay type: functional; conditions: UACC-257, 48 h; outline: as §1
[9] = Selectivity ratio of GI50 for human NCI-H226 cells to GI50 for human NCI-H460 cells; assay type: functional
[10] = Selectivity ratio of GI50 for human Hs 578T cells to GI50 for human MCF7 cells; assay type: functional
[11] = Selectivity ratio of GI50 for human Hs 578T cells to GI50 for human T47D cells; assay type: functional
[12] = Selectivity ratio of GI50 for human Hs 578T cells to GI50 for human MDA-MB-468 cells; assay type: functional
[13] = Selectivity ratio of GI50 for human NCI-H226 cells to GI50 for human NCI-H23 cells; assay type: functional
[14] = Selectivity ratio of GI50 for human OVCAR5 cells to GI50 for human OVCAR4 cells; assay type: functional
[15] = Selectivity ratio of GI50 for human RXF 393 cells to GI50 for human CAKi1 cells; assay type: functional
[16] = tested on: UACC-257; assay: Antiproliferative activity against human UACC257 cells assessed as reduction in cell viability after 48 hrs by SRB assay; assay type: functional; conditions: UACC-257, 48 h, read-out: LC50 (the source's name)
Outline: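 NCI-60 five-dose testing at 100, 10, 1, 0.1 and 0.01 μM (log dilutions). After 48 h incubation, viability was read by sulforhodamine B staining. A time-zero cell control gave total growth per cell line. GI50, TGI and LC50 were calculated from % growth versus concentration curves.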

[17] = tested on: COLO 205; assay: Induction of cell cycle arrest in human COLO205 cells assessed as cell population at G0/G1 phase at 10 uM after 48 hrs by PI/RNase staining based flow cytometry (reference value: 63.8%); assay type: functional
Outline: (§2)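 COLO 205 cells grown at 37 °C, 5% CO2 in RPMI with 10% FBS and penicillin/streptomycin. Treated 48 h with 10 or 20 μM compound or DMSO vehicle. Cells trypsinized, fixed in ethanol 15 min on ice, stained with PI/RNase solution 40 min at 37 °C, then analysed by imaging cytometry. % cells per phase given as mean ± SD of three independent experiments.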

[18] = tested on: COLO 205; assay: Induction of cell cycle arrest in human COLO205 cells assessed as cell population at S phase at 10 uM after 48 hrs by PI/RNase staining based flow cytometry (reference value: 16.3%); assay type: functional; outline: as §2
[19] = tested on: COLO 205; assay: Induction of cell cycle arrest in human COLO205 cells assessed as cell population at G2/M phase at 10 uM after 48 hrs by PI/RNase staining based flow cytometry (reference value: 18.6%); assay type: functional; outline: as §2
[20] = tested on: COLO 205; assay: Induction of cell cycle arrest in human COLO205 cells assessed as cell population at G0/G1 phase at 20 uM after 48 hrs by PI/RNase staining based flow cytometry (reference value: 63.8%); assay type: functional; outline: as §2
[21] = tested on: COLO 205; assay: Induction of cell cycle arrest in human COLO205 cells assessed as cell population at S phase at 20 uM after 48 hrs by PI/RNase staining based flow cytometry (reference value: 16.3%); assay type: functional; outline: as §2
[22] = tested on: COLO 205; assay: Induction of cell cycle arrest in human COLO205 cells assessed as cell population at G2/M phase at 20 uM after 48 hrs by PI/RNase staining based flow cytometry (reference value: 18.6%); assay type: functional; outline: as §2
[23] = tested on: COLO 205; assay: Induction of mitochondrial dysfunction in human COLO205 cells assessed as reduction in mitochondrial membrane potential by measuring shift in red to green fluorescence after 48 hrs by JC-1 staining based inverted microscopic analysis; assay type: functional, cell-based
Outline: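 COLO 205 cells (5 × 10^5) grown on coverslips overnight, then treated 48 h with 10 or 20 μM compound or DMSO. Fresh medium with 4 μg/mL JC-1 added for 30 min at 37 °C. Cells washed twice and imaged immediately by inverted fluorescence microscopy (40× objective) at room temperature, scoring red aggregate vs green monomer fluorescence.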

| GI50 [2] [µM] | GI50 [3] [µM] | Compound | growth at 10 µM [1] [%] | GI50 [4] [µM] | also measured |
| --- | --- | --- | --- | --- | --- |
| – | – | COC(=O)[C@]12CC[C@@H](C)[C@H](C)[C@H]1C1=CC[C@@H]3[C@@]4(C)CC(=O)[C@H](OC(=O)/C=C/c5ccccc5)[C@@]5(C)COC(=C45)C[C@@]3(C)[C@]1(C)CC2 | 78.2 | – | – |
| 18.2 | 18.2 | COC(=O)[C@]12CC[C@@H](C)[C@H](C)[C@H]1C1=CC[C@@H]3[C@@]4(C)CC(=O)[C@H](O)[C@@]5(C)COC(=C45)C[C@@]3(C)[C@]1(C)CC2 | -62.9 | 18.2 | – |
| 2.4 | 2.4 | COC(=O)[C@]12CC[C@@H](C)[C@H](C)[C@H]1C1=CC[C@@H]3[C@@]4(C)C[C@@H](OC(=O)/C=C/c5ccccc5)[C@H](O)[C@@](C)(CO)[C@@H]4[C@H](O)C[C@@]3(C)[C@]1(C)CC2 | -4.8 | 2.4 | – |
| – | – | COC(=O)[C@]12CC[C@@H](C)[C@H](C)[C@H]1C1=CC(=O)[C@@H]3[C@@]4(C)C[C@@H](O)[C@H](O)[C@@]5(C)COC(=C45)C[C@@]3(C)[C@]1(C)CC2 | 51.5 | – | – |
| 8.9 | 8.9 | COC(=O)[C@]12CC[C@@H](C)[C@H](C)[C@H]1C1=CC[C@@H]3[C@@]4(C)C=C(O)C(=O)[C@@]5(C)COC(=C54)C[C@@]3(C)[C@]1(C)CC2 | -58.9 | 8.9 | – |
| – | – | COC(=O)[C@]12CC[C@@H](C)[C@H](C)[C@H]1C1=CC(=O)[C@@H]3[C@@]4(C)C[C@@H](OC(C)=O)[C@H](OC(C)=O)[C@@](C)(COC(C)=O)[C@@H]4C(=O)C[C@@]3(C)[C@]1(C)CC2 | 45.8 | – | – |
| – | – | COC(=O)Nc1nc2cc(C(=O)c3cccs3)ccc2[nH]1 | – | – | Activity [5]: Active |
| 12 | 12 | COC(=O)[C@]12CC[C@@H](C)[C@H](C)[C@H]1C1=CC[C@@H]3[C@@]4(C)C=C(O)C(=O)C(C)=C4CC[C@@]3(C)[C@]1(C)CC2 | 31.7 | 12 | – |
| 12.9 | 12.9 | COC(=O)[C@]12CC[C@@H](C)[C@H](C)[C@H]1C1=CC[C@@H]3[C@@]4(C)C[C@@H](O)[C@H](O)[C@@](C)(CO)[C@@H]4[C@H](O)C[C@@]3(C)[C@]1(C)CC2 | -54.1 | 12.9 | – |
| – | – | COC(=O)[C@]12CC[C@@H](C)[C@H](C)[C@H]1C1=CC[C@@H]3[C@@]4(C)C=C(O)C(=O)C(C)=C4C(=O)C[C@@]3(C)[C@]1(C)CC2 | 67.8 | – | – |
| 2.3 | 2.3 | COC(=O)[C@]12CC[C@@H](C)[C@H](C)[C@H]1C1=CC[C@@H]3[C@@]4(C)C[C@@H](OC(=O)c5ccco5)[C@H](O)[C@@](C)(CO)[C@@H]4[C@H](O)C[C@@]3(C)[C@]1(C)CC2 | -83 | 2.3 | – |
| 6.6 | 6.6 | COC(=O)[C@]12CC[C@@H](C)[C@H](C)[C@H]1C1=CC[C@@H]3[C@@]4(C)C/C(=N\O)[C@H](O)[C@@]5(C)COC(=C45)C[C@@]3(C)[C@]1(C)CC2 | -76.9 | 6.6 | – |
| – | – | C[C@H]1[C@H](C)CC[C@]2(C(=O)O)CC[C@]3(C)C(=CC[C@@H]4[C@@]5(C)C[C@@H](O)[C@H](O)[C@@](C)(CO)[C@@H]5[C@H](O)C[C@]43C)[C@H]12 [MADECASSIC ACID] | 99.2 | – | – |
| 17 | 17 | COC(=O)[C@]12CC[C@@H](C)[C@H](C)[C@H]1C1=CC[C@@H]3[C@@]4(C)C[C@@H](O)[C@H](O)[C@@](C)(CO)C4=CC[C@@]3(C)[C@]1(C)CC2 | -55.4 | 17 | – |
| 11 | 11 | COC(=O)[C@]12CC[C@@H](C)[C@H](C)[C@H]1C1=CC[C@@H]3[C@@]4(C)C[C@@H](OC(C)=O)[C@H](O)[C@@](C)(CO)[C@@H]4[C@H](O)C[C@@]3(C)[C@]1(C)CC2 | -79.2 | 11 | – |
| 10 | 10 | COC(=O)[C@]12CC[C@@H](C)[C@H](C)[C@H]1C1=CC[C@@H]3[C@@]4(C)CC(=O)[C@H](O)[C@@](C)(CO)[C@@H]4C(=O)C[C@@]3(C)[C@]1(C)CC2 | -22.4 | 10 | – |
| 4.9 | 4.9 | COC(=O)[C@]12CC[C@@H](C)[C@H](C)[C@H]1C1=CC[C@@H]3[C@@](C)(CC#N)C4=C(C[C@@]3(C)[C@]1(C)CC2)OC[C@]4(C)C=O | -18.1 | 4.9 | – |
| 1.7 | 1.7 | COC(=O)[C@]12CC[C@@H](C)[C@H](C)[C@H]1C1=CC[C@@H]3[C@@]4(C)C[C@@H](OC(C)=O)[C@H](OC(C)=O)[C@@](C)(COC(C)=O)[C@@H]4[C@H](O)C[C@@]3(C)[C@]1(C)CC2 | 8 | 1.7 | – |
| – | – | COC(=O)[C@]12CC[C@@H](C)[C@H](C)[C@H]1C1=CC[C@@H]3[C@@]4(C)C[C@@H](O)[C@H](O)[C@@]5(C)COC(=C45)C[C@@]3(C)[C@]1(C)CC2 | 85.8 | – | – |

| Compound | GI50 [2] [µM] | GI50 [3] [µM] | growth at 10 µM [1] [%] | GI50 [4] [µM] | also measured |
| --- | --- | --- | --- | --- | --- |
| COC(=O)[C@]12CC[C@@H](C)[C@H](C)[C@H]1C1=CC[C@@H]3[C@@]4(C)CC(=O)[C@H](OC(=O)c5ccco5)[C@@]5(C)COC(=C45)C[C@@]3(C)[C@]1(C)CC2 | 2.3 | 0.5 | 27.2 | 1.7 | TGI [6]: 3 µM; TGI [7]: 2.6 µM; TGI [8]: 3 µM; RatioGI50 [9]: >100; RatioGI50 [10]: >100; RatioGI50 [11]: >100; RatioGI50 [12]: >100; RatioGI50 [13]: >50; RatioGI50 [14]: >50; RatioGI50 [15]: >50; CC50 [16]: 50.1 µM; Activity [17]: 88.4%; Activity [18]: 3.8%; Activity [19]: 6.6%; Activity [20]: 89.1%; Activity [21]: 3.3%; Activity [22]: 6.2%; Activity [23]: Dose-dependent effect |
